Rows were chosen to be rich in hits. Some 3.3% of all compounds tested hit in one or more screens of this group.
KCC2 mod: KCC2 cotransporter modulators, thallium flux, primary screen, cell-based, HEK293 KCC2, FluoZin-2 fluorescence, MLSMR; Solute carrier family 12 member 5 (Homo sapiens), Q9H2X9; B-score of Tl+ flux slope (higher = more flux/activation; lower = inhibition) at 10 µM; KCC2 cells, thallium flux FluoZin-2 fluorescence; hit rate 2.2% among 190,000;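 active means thallium flux slope and its plate-corrected score both differing from the plate sample mean at a set confidence after two filtering rounds, in either direction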;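 further: slope of fluorescence scaled to starting intensity during 10 to 20 s after thallium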
ABCB1 block: ABCB1 efflux pump inhibitors, primary screen, cell-based, multiplex, flow cytometry, ABCG2 counter-screen; inhibition, % at 6.6 µM; ATP-dependent translocase ABCB1 (Homo sapiens), P08183; hit rate 0.067% among 190,000; CCRF-Adr cells, JC-1 efflux; in the data active means inhibition above about 40%;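 further: 0% = vehicle and 100% = reference inhibitor; higher value means more JC-1 retained so stronger ABCB1 efflux block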
ROMK mod: ROMK potassium channel modulators, primary screen, cell-based, thallium flux, MLSMR library. B-score at 10 µM. AID 1918, 2009. ATP-sensitive inward rectifier potassium channel 1 (Homo sapiens), P48048. Tet-inducible ROMK, thallium flux fluorescence; actives lie on both sides. hit rate 2% among 130,000;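 active means signal ratio slope over the read window, or its plate-corrected B-score, at least 3 SD from the plate mean, either direction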;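 further: B-score of the F/F0 ratio slope over 7 to 12 s after thallium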
Target sequence (P48048 whole entry, looked up): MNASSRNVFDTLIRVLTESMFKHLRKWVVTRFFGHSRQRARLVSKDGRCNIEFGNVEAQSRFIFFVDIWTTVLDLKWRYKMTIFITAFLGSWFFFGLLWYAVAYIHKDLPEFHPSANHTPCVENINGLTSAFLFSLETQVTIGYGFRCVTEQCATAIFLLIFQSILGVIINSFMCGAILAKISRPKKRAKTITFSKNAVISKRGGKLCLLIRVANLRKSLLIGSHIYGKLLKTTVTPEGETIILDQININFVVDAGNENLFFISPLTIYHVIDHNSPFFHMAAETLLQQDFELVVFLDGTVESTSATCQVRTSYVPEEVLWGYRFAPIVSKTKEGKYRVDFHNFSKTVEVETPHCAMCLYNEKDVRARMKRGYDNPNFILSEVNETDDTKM
PMI act: activators of human PMI, primary screen, biochemical, fluorescence intensity, near-Km mannose 6-phosphate | Mannose-6-phosphate isomerase (Homo sapiens), P34949 | hit rate 0.005% among 190,000 | activation factor at 20 µM | purified human PMI, coupled resazurin fluorescence, 20 min; stronger effect = higher value; 1 = vehicle control, 0 substrate-free wells;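 active means activation factor of 2 or more at 20 µM, relative to plate controls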
PMI act hi M6P: human PMI activators, high substrate, primary screen, biochemical, fluorescence intensity, near-saturating mannose 6-phosphate. Mannose-6-phosphate isomerase (Homo sapiens), P34949. coupled PMI enzyme assay, resazurin fluorescence, 20 min; stronger effect = higher value; 1 = untreated enzyme, 0 = substrate-free blank. activation factor at 20 µM. hit rate 0.34% among 190,000. AID 1216, 2008;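 active means activation factor of 2 or more at 20 µM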
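Test system: human phosphomannose isomerase with PGI, G6PDH, diaphorase coupling enzymes / Doses: 20 µM compound, 1% DMSO / Times: enzyme reaction with compound 20 min at room temperature / Measured by: Diaphorase-driven resazurin-to-resorufin fluorescence, excitation 544, emission 590 nm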
ABCG2 block: ABCG2 efflux pump inhibitors, primary screen, multiplex with ABCB1, IgMXP3 cells, flow cytometry; hit rate 0.1% among 190,000; AID 1325, 2008; JC-1 efflux; inhibition, % at 6.6 µM;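 active means inhibition above 80%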;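 further: 0% = DMSO and 100% = nicardipine control wells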
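Read-out basis: Efflux inhibition in percent versus controls | Test system: ABCG2 IgMXP3 and barcoded ABCB1 CCRF-Adr cell mix | Quantity: 3 million cells/mL in well | Schedule: 10 min at 25 °C | Control set: Nicardipine as high control, DMSO as low control | Reagent: JC-1 as fluorescent efflux pump substrate | Signal: Flow cytometry of retained JC-1 fluorescence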
ROMK retest: ROMK channel modulator hit retest, confirmation, cell-based, thallium flux, duplicate, resupplied hits | normalized thallium flux (F/F0 slope) at 10 µM | hit rate 54% among 3,000 | fluorescence ratio; stronger effect = lower value | shares compounds with ROMK mod;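 active means Flux at 10 µM at least 3 SD below or above vehicle control mean in one or both replicates; inconclusive means no clear call, values can overlap the other calls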
Numbers without * were called inactive; i = inactive; ? = inconclusive; . = no result given.

SMILES	KCC2 mod	ABCB1 block	ROMK mod	PMI act	PMI act hi M6P	ABCG2 block	ROMK retest
COc1ccc(-n2cc(C(=O)c3cc(Cl)ccc3O)cc(C#N)c2=O)cc1	-0.026	1	2.7*	1	1	4	0.075
COc1ccc(C(=O)C2CCCN(S(=O)(=O)c3cccnc3)C2)c(C)c1 (configuration not stated)	2.6	1	-8.6*	1	1	1	0.075
O=C(Nc1ccccc1F)c1ccc(COc2ccc(Cl)cc2Cl)o1	0.38	0	.	1	0.9	5	.
C/C(=N\NC(=O)COc1ccc(C#N)cc1)c1ccc(N2CCOCC2)cc1	-0.042	0	-0.5	1	1	3	.
Cc1nc(NC(=S)NC(=O)c2cncc(Br)c2)ccc1Br	.	0	.	1	0.9	0	.
Cn1ncc2c(N3CCC(Cc4ccccc4)CC3)ncnc21	-2.8	1	0.49	0.9	1	1	.
O=C(O)c1ccc(-c2nc(-c3ccc(Cl)c(Cl)c3)cs2)cc1	-2.3	1	3.1*	1	0.9	16	0.082
CCC(=O)c1cn(CC(=O)NCc2cccnc2)c2ccccc12	-0.027	1	1	1	1	6	.
Cc1scc2c1N(C(=O)CN1CCN(C)CC1)c1ccccc1NC2=O	0.38	0	3.1*	1.2	1.1	-2	0.075
O=C1CC(O)(C(F)F)Oc2ccc3ccccc3c21 (configuration not stated)	2.7	0	.	1	0.8	0	.
c1ccc(-c2ccc3c(c2)c2c4n3CCN=C4CCC2)cc1	.	1	.	1.1	1.4	1	.
CCNC(=O)CSc1nc2cc(OC)c(OC)cc2c(=O)n1CCC1=CCCCC1	.	.	.	1	0.9	.	.
CCOc1ccccc1CN1CCN(CC2=Cc3cc(OC)ccc3OC2)CC1CCO (configuration not stated)	-0.26	.	.	.	.	.	0.067*
O=C(NCCOCc1ccccc1)C(c1ccccc1)c1ccccc1	-1.9	2	-1.3	1	1	9	.
CC1CCCCN1CCNC(=O)c1ccc2c(=O)n(CCc3ccccc3)c(=O)[nH]c2c1 (configuration not stated)	-0.51	1	-0.19	0.9	0.9	3	.
CCN(CC)CCOC(=O)c1ccc(NC(=O)c2ccc(Cl)c(S(=O)(=O)N3CCCCCC3)c2)cc1	0.34	0	-0.76	1.1	1.1	5	0.078
O=C1/C(=C/c2ccc(O)c(O)c2)SC(=S)N1Nc1ccccc1	-2.3	1	-2*	0.5	0.8	4	0.058*
CC(C)(C)c1cc(C(=O)NNc2cccc(Cl)c2)n(Cc2ccccc2)n1	-0.43	.	.	.	.	.	0.057*
CCCCN=CC1=C(O)CC(c2ccccc2)CC1=O (configuration not stated)	1.5	1	1	0.9	0.9	6	.
CCCOc1ccc(N2C(=O)CC(N(CCc3ccc(OC)cc3)C(=O)c3ccccc3)C2=O)cc1 (configuration not stated)	-0.5	.	0.7	.	.	.	.
CC(C)(C)C(=O)NC(=S)N1CCOCC1	0.68	0	-0.0069	1	1	7	.
CN(C)C(=O)c1snnc1-c1ccccc1	0.97	0	.	0.9	0.9	0	.
CCOc1ccc(NC2OCC(O)C(O)C2O)c([N+](=O)[O-])c1 (configuration not stated)	-0.55	0	-8.9*	1	1	12	0.074
O=C(CSc1ccc2ccccc2n1)NCc1ccc2c(c1)OCO2	-0.013	0	-5.2*	1.2	1.2	0	?
COC(=O)c1ccc(C)c(NC(=S)NCc2ccc(Cl)cc2)c1	-0.067	0	.	0.9	1.1	10	.
CCOC(=O)c1cnc(-n2nc(C)cc2C)nc1NC	0.54	0	.	0.8	0.8	3	.
